Results of several laboratories.
Protocols differ between the studies behind these lines.
ALK L1196M: ALK tyrosine kinase receptor (ALK, Homo sapiens, UniProt Q9UM73, L1196M)
ALK C1156Y: ALK tyrosine kinase receptor (ALK, Homo sapiens, UniProt Q9UM73, C1156Y)
ALK: ALK tyrosine kinase receptor (ALK, Homo sapiens, UniProt Q9UM73)

SMILES	target	observed	method	tested at	remaining binding [%]
c1cncc(-c2cccc(Nc3nccc(NC4CCCCC4)n3)c2)c1	ALK L1196M	binding	competition with immobilised ligand	10 µM	57
C[C@@H]1CN(c2cc(-c3nn(C)c4ccc(OC5(C)CC5)cc34)ncn2)C[C@H](C)O1	ALK C1156Y	cell-free assay	competition with immobilised ligand	1 µM	82
C[C@@H](c1ccc(-n2cnc3c(N)ncnc32)cc1)N1CCc2nn(C)c(Cc3ccccc3)c2C1=O	ALK	binding	competition with immobilised ligand	0.1 µM	76
Nc1ncc2c(n1)-c1c([nH]c3ccc(C#CC4CC4)cc13)CCCC2	ALK C1156Y	binding	competition with immobilised ligand	1 µM	84
CNC(=O)[C@@H]1CC[C@@H](n2c(-c3ccc4cnccc4c3)nc3ccc(C(=O)NCc4cccc(C(N)=O)c4)cc32)C1	ALK	binding	competition with immobilised ligand	1 µM	100
CN(c1nccc(-c2cnn3ncccc23)n1)C1CC1	ALK L1196M	binding		1 µM	100
Cc1cnc(Nc2ccc(C(=O)N3CCC(N4CCCC4)CC3)cc2)nc1-c1cc2ccccc2s1	ALK	binding	competition with immobilised ligand	1 µM	42
CO[C@@H](C)c1c(Nc2ccc([C@H](N(C)C(=O)C3CCS(=O)(=O)CC3)C(F)(F)F)cc2)cnc2cc(Cl)nn12	ALK L1196M	cell-free assay	competition with immobilised ligand	1 µM	100
O=C(NCCCN1CCOCC1)c1ccc(Nc2nccc(-c3cc4ccccc4s3)n2)cc1	ALK C1156Y	binding	competition with immobilised ligand	1 µM	97
c1cnn2ncc(-c3ccnc(N4CCC45COC5)n3)c2c1	ALK C1156Y	binding		1 µM	73
O=C(NCc1ncc(C(F)(F)F)cc1Cl)c1ccc2c(c1)C1(CCS(=O)(=O)CC1)[C@H](C1CC1)N2S(=O)(=O)c1ccc(F)cc1	ALK C1156Y	cell-free assay	competition with immobilised ligand	1 µM	82
COc1ncc2cc3ccccc3nc2c1C#N	ALK C1156Y	cell-free assay	competition with immobilised ligand	5 µM	96
CC1CCCN1c1nccc(-c2cnn3ncccc23)n1 (centres unmarked)	ALK L1196M	binding		1 µM	85
C=CC(=O)N1CCC(C(=O)NCC(=O)N2CCN(c3nc(-c4cnc(N)nc4C(F)F)nc(N4CCOCC4)n3)CC2)CC1	ALK	binding	competition with immobilised ligand	1 µM	71
O=C(c1ccc(Nc2ncc(Cl)c(-c3ccc(Cl)s3)n2)cc1)N1CCC(N2CCCC2)CC1	ALK C1156Y	binding	competition with immobilised ligand	1 µM	38
CN1CCN(c2ccc(Nc3nccc(-c4cccc([N+](=O)[O-])c4)n3)cc2C(F)(F)F)CC1	ALK L1196M	binding		10 µM	76
CN(C)c1nccc(-c2cnn3ncccc23)n1	ALK	binding		1 µM	100
CCCCN(CCCC)C(=O)CN1C[C@H](c2cc(OC)c3c(c2)OCO3)[C@@H](C(=O)O)[C@@H]1CC(C)(C)CCC	ALK C1156Y	cell-free assay	competition with immobilised ligand	1 µM	100
O=C(c1ccc(Nc2nccc(-c3cc4ccccc4s3)n2)cc1)N1CCC(N2CCCC2)CC1	ALK L1196M	binding	competition with immobilised ligand	1 µM	80

SMILES	target	observed	method	tested at	remaining binding [%]
COc1cnc(Nc2cccc(S(N)(=O)=O)c2)nc1N1CCN(c2ccccc2)C(=O)C1	ALK L1196M	binding	competition with immobilised ligand	1 µM	81
O=C(c1ccc(Nc2ncc(Cl)c(-c3cc4ccccc4s3)n2)cc1)N1CCC(N2CCCC2)CC1	ALK L1196M	binding	competition with immobilised ligand	1 µM	100
COc1cnc(Nc2cccc(S(N)(=O)=O)c2)nc1N1CCN(c2ccccc2)CC1	ALK C1156Y	binding	competition with immobilised ligand	1 µM	100
C[C@@H]1CN(c2ccc3ncc(-c4ccc5[nH]nc(C6CC6)c5c4)n3n2)C[C@H](C)O1	ALK	binding	competition with immobilised ligand	50 nM	64
O=C(NCCCN1CCOCC1)c1ccc(Nc2ncc(Cl)c(-c3ccc(Cl)s3)n2)cc1	ALK C1156Y	binding	competition with immobilised ligand	1 µM	61
CN1CCN(c2ccc(Nc3nccc(-c4ccccc4)n3)cc2C(F)(F)F)CC1	ALK C1156Y	binding		10 µM	60
Cc1cnn2ncc(-c3ccnc(N(C)C)n3)c2c1	ALK C1156Y	binding		1 µM	100
NS(=O)(=O)c1cc(NC(=O)Cc2ccccc2)ccc1Oc1cccc(Cl)c1	ALK C1156Y	cell-free assay	competition with immobilised ligand	1 µM	88
O=C(Nc1c[nH]nc1C(=O)NC1CCNCC1)c1cc(F)cc(F)c1	ALK	binding	competition with immobilised ligand	1 µM	91
COc1ccnn2ncc(-c3ccnc(N(C)C)n3)c12	ALK L1196M	binding		1 µM	91
COc1ccc2c(c1)O[C@H](c1ccc(OC)c(OC)c1)C[C@@H]2NC(=O)C1(c2ccc3c(c2)OC(F)(F)O3)CC1	ALK	cell-free assay	competition with immobilised ligand	1 µM	100
N#Cc1ccccc1CSc1nnc2c(n1)[nH]c1ccccc12	ALK	binding	competition with immobilised ligand	10 µM	72
CC(C)(C)c1ccc(-c2nc(CBr)nn2-c2cccc(O)c2)cc1	ALK	cell-free assay	competition with immobilised ligand	10 µM	78
FC(F)(F)Oc1cccc(-c2cnc3ccc(-c4ccncc4)nn23)c1	ALK	cell-free assay	competition with immobilised ligand	5 µM	100
C[C@H](c1ccc(F)cc1)N(Cc1cccc(C(=O)O)c1)C(=O)c1cnc2ccccc2c1	ALK L1196M	cell-free assay	competition with immobilised ligand	1 µM	76
C[C@H]1CCN(c2nccc(-c3cnn4ncccc34)n2)C1	ALK C1156Y	binding		1 µM	99
O=C(NCC1CCOCC1)c1n[nH]cc1NC(=O)c1c(F)cccc1F	ALK C1156Y	binding	competition with immobilised ligand	1 µM	99
F[C@@H]1CCN(c2nccc(-c3cnn4ncccc34)n2)C1	ALK C1156Y	binding		1 µM	100
CN([C@@H]1CCc2c(CC(=O)O)c3cc(S(C)(=O)=O)ccc3n2C1)S(=O)(=O)c1ccc(F)cc1	ALK L1196M	cell-free assay	competition with immobilised ligand	1 µM	89
